Only some compounds are listed: those with a hit (about 4.1% of all), similar ones and a draw of the others.
Apaf1 inhib = inhibitors of human Apaf-1 apoptosome | O14727 | reconstituted apoptosome caspase-3 activity, DEVD-Rh110 fluorescence | inhibition, % at 20 µM | actives 0.71% (n = 330,000); active means inhibition of at least 40% at 20 µM;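 further: plate controls were DMSO wells for no effect and DEVD-CHO caspase inhibitor wells for full effect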
Target sequence (O14727 whole entry, looked up): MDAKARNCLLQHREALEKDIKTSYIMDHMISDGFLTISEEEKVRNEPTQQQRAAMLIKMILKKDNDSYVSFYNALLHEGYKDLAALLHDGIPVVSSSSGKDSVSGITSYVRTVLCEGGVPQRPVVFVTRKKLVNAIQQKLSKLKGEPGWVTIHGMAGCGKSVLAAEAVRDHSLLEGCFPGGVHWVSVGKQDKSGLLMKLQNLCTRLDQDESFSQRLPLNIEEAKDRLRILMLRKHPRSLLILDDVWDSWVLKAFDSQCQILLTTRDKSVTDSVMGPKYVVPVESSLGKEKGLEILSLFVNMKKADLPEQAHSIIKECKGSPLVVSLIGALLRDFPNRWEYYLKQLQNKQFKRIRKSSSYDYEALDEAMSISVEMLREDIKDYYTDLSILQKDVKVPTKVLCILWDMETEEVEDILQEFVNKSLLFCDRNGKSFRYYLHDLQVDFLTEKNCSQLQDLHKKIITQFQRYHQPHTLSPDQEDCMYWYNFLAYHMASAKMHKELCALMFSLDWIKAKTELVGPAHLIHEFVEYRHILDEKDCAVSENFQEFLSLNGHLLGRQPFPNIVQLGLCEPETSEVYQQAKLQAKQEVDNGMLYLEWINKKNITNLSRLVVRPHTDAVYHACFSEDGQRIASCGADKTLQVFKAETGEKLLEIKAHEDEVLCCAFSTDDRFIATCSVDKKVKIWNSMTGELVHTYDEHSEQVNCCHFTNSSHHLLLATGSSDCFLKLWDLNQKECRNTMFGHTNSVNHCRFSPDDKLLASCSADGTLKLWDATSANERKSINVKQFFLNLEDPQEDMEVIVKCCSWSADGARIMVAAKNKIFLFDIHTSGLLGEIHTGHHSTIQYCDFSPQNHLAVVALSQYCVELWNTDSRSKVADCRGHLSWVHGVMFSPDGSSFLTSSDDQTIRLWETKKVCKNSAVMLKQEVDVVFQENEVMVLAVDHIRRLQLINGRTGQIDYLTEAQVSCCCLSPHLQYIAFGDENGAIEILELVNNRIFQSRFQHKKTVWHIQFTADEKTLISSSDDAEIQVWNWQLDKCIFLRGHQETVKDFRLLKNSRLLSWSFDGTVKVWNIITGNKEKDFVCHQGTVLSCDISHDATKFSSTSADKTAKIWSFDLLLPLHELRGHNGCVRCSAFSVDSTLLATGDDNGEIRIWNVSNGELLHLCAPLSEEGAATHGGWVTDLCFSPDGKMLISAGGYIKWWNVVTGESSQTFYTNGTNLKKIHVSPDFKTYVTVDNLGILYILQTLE
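System: reconstituted apoptosome with Apaf-1, cytochrome c, caspase-9, procaspase-3, dATP; Signal: Rh110 fluorescence intensity; Schedule: 30 min compound preincubation, 50 min activation, room temperature; Reagent: cytochrome c trigger plus (Z-DEVD)2-Rh110 caspase-3 substrate.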
XBP1 UPR activ = adaptive UPR (XBP1) activation | AID 463104 | actives 0.33% (n = 330,000) | CHO-XBP1 luciferase reporter, IRE1-XBP1 UPR activation, luminescence; percent of tunicamycin response, DMSO as zero | activation, % at 20 µM;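 active means versus positive control, 20 µM dose yields 30% or more activation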;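 further: 100% = tunicamycin at 10 µg/mL and 0% = DMSO only wells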
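Assay system: CHO-XBP1 luciferase reporter cells; Schedule: 6 h treatment, 37 °C; Detection: glow luminescence from Steady-Glo reagent; Benchmarks: high control tunicamycin 10 µg/mL final, low control DMSO vehicle only.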
UPR CHOP act = activators of apoptotic arm of unfolded protein response (CHOP). AID 449763. actives 0.34% (n = 330,000). activation, % at 10 µM. CHO-CHOP luciferase reporter, UPR activation, luminescence; percent of tunicamycin response over DMSO baseline;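 active means at 10 µM dose, activation of 40% or more, normalized to positive control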;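 further: 100% = tunicamycin at 10 µg/mL and 0% = DMSO alone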
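measured by = luciferase luminescence | assay system = CHO-CHOP cells, stable luciferase reporter of PERK-eIF2a-CHOP signalling | amount = 500 reporter cells seeded per well | timing = 6 h compound exposure at 37 °C after overnight seeding | controls = positive tunicamycin 10 µg/mL, negative DMSO alone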
Mdm2 MdmX PPI = disrupts the human Mdm2-MdmX interaction; actives 3% (n = 330,000); inhibition, % at 8 µM; SaOS-2 split-luciferase Mdm2/MdmX complementation, luminescence; O15151+Q00987; AID 485346;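 active means inhibition of at least 50% at 8 µM in the primary screen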
UBC13 polyUb = human UBC13 polyubiquitination inhibition | UBC13 polyubiquitin chain formation, TR-FRET | inhibition, % at 20 µM | actives 0.47% (n = 330,000) | AID 485273; in the data active means inhibition above about 45%, passing the limit was not always enough
Mdm2-MdmX conf = confirmation of human Mdm2/MdmX interaction inhibitors. actives 55% (n = 10,000). AID 489028. shares compounds with Mdm2 MdmX PPI. Mdm2-MdmX binding, luminescent assay. inhibition, % at 8 µM; in the data active means inhibition above about 40%
Full FLuc ctr = counter-screen for Mdm2/MdmX inhibitors: full-length luciferase; actives 77% (n = 6,200); SaOS-2 full-length luciferase counterscreen, luminescence; shares compounds with Mdm2 MdmX PPI; inhibition, % at 8 µM;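 active means mean inhibition at 8 µM reaching about 37%, which flags the compound as non-specific, limit read from the data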;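 further: p53-null SaOS-2 cells with luciferase driven by a doxycycline-inducible promoter; compound on cells about two nights before reading with doxycycline added after day one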
Numbers without * were called inactive; ? = inconclusive; · = not tested or not shown.

SMILES	Apaf1 inhib	XBP1 UPR activ	UPR CHOP act	Mdm2 MdmX PPI	UBC13 polyUb	Mdm2-MdmX conf	Full FLuc ctr
CCOC(=O)c1sc(N(Cc2ccccc2)C(=O)COC(=O)c2ccccc2O)nc1C	-4	2	6	-23	25	·	·
O=C(N/C=N/O)C1=NOC(CNc2ncc(C(F)(F)F)cc2Cl)C1 (stereo unspecified)	12	3	0	-2	14	·	·
CN(C)c1ccc(N2CC(C)(C)C2=O)cc1	13	-5	1	-19	3	·	·
CC1CCc2cc(F)cc3c(O)c(C(=O)NCC4CCCO4)c(=O)n1c23 (stereo unspecified)	21	-2	-2	71*	?	44*	22
O=C(NCC1CCCO1)c1c(O)c2ccccc2[nH]c1=O (stereo unspecified)	10	-1	2	-5	0	·	·
COc1ccccc1NS(=O)(=O)c1cc(NC(=O)c2[nH]c(C)c(C(C)=O)c2C)ccc1N1CCOCC1	-9	6	2	61*	3	30	·
N#Cc1c(N)n(Cc2ccccc2)c(=O)c2cc([N+](=O)[O-])ccc12	13	-5	-1	54*	-9	11	·
COc1ccc(Nc2nccc(-c3ccc(C#N)cc3)n2)cc1	3	0	-1	26	6	·	·
O=C(O)CNC(=O)/C(=C\c1cccc([N+](=O)[O-])c1)NC(=O)c1ccco1	-2	2	0	6	2	·	·
CCC(=NCCc1c(C)[nH]c2ccccc12)C1=C(O)CC(c2ccccc2)CC1=O (stereo unspecified)	19	1	3	71*	-5	52*	50*
O=C(CCN1C(=O)/C(=C/c2ccc(Cl)cc2)SC1=S)NC1C=CS(=O)(=O)C1 (stereo unspecified)	-3	0	0	59*	-12	36	·
COc1cc(NC(=O)C2CC(=O)NC3=C2C(=O)CCC3)c(OC)cc1Cl (stereo unspecified)	-1	-1	0	11	7	·	·
COc1ccc(CC(=O)NCC(=O)N/N=C(/C)c2ccco2)cc1	7	-3	0	6	-3	·	·
Cc1ccc(C(=O)n2c3ccccc3c3ccccc32)cc1	0	-1	0	51*	?	55*	53*
CCCC(=Nc1ccccc1)C1=C(O)C(C(=O)OC)C(C)(C)CC1=O (stereo unspecified)	-3	-2	-1	7	-3	·	·
O=C(NCCN1CCOCC1)c1ccc(/C=C2\Sc3ccccc3N(Cc3ccccc3F)C2=O)cc1	8	7	1	60*	12	9	·
COc1ccc(N/N=C/c2c(C(=O)O)ccc3ccccc23)cc1	4	1	-1	86*	-18	90*	24
CCC(C(=O)c1ccccc1)P(=O)(NN)c1ccccc1 (stereo unspecified)	-8	2	1	0	6	·	·
O=C(COC(=O)C12CC3CC(CC(Br)(C3)C1)C2)Nc1ccc2[nH]c(=O)[nH]c2c1	5	1	0	14	-6	·	·
O=c1c(Cc2ccc(F)cc2)c(O)ccn1Cc1ccc(Cl)cc1Cl	-4	-3	0	22	0	·	·
CCOC(=O)N1CCN(C(=O)CCN2C(=O)/C(=C\c3cccc(OC)c3)SC2=S)CC1	10	0	0	60*	-6	38	46*
Cc1ccc(Cn2c(O)c(N=O)c3ccccc32)cc1	4	4	-1	23	0	·	·
COc1cccc(NC(=O)C(=O)N/N=C/c2cc(C)n(-c3ccc(Cl)c(Cl)c3)c2C)c1	13	3	3	55*	-34	19	·
CCOc1cc(NC(=O)c2ccccn2)c(OCC)cc1NC(=O)c1ccccc1	-4	10	0	25	1	·	·
Cc1cc(C(=O)CN2C(=O)c3ccccc3S2(=O)=O)c(C)n1CC1CCCO1 (stereo unspecified)	1	-4	-7	54*	-7	37	9
SMILES	Apaf1 inhib	XBP1 UPR activ	UPR CHOP act	Mdm2 MdmX PPI	UBC13 polyUb	Mdm2-MdmX conf	Full FLuc ctr
C/C=C/COC(=O)c1[nH]c2c(c1C)C(=O)CC(c1ccco1)C2 (stereo unspecified)	12	11	-1	65*	-8	56*	73*
CC(=O)Nc1ccc(S(=O)(=O)N2CCCc3ccccc32)cc1	-9	1	-1	58*	18	59*	51*
O=[N+]([O-])c1nn(-c2ccc3c(c2)OCCO3)n(O)c1=NCCCO	1	1	2	-9	-20	·	·
CCC(=O)/C=C1/Sc2ccc(OC)cc2N1CC	7	-1	0	-10	-8	·	·
COc1ccc(CCNC(=O)c2nnn(-c3ccccc3OC)c2N)cc1OC	3	1	2	21	-20	·	·
O=C(Nc1c2c(nn1-c1ccc([N+](=O)[O-])cc1)CS(=O)(=O)C2)c1ccco1	-5	-4	2	17	0	·	·
CC(=O)Nc1ccc(Cc2ccc3[nH]c(=O)cc(C)c3c2)cc1	-2	3	1	68*	-3	41*	69*
CC(C)Cc1nc2sc3c(NCc4ccco4)ncnc3c2c2c1COC(C)(C)C2	7	3	2	26	2	·	·
Cc1cc(OCC(=O)N[C@@H](CSCc2ccccc2)C(=O)O)c2c(C)c(C)c(=O)oc2c1	-4	4	1	18	-9	·	·
CC(=O)c1ccc(N2CCN(c3ccc4cc(S(=O)(=O)N5CCC(C)CC5)ccc4n3)CC2)cc1	5	22	14	61*	10	-2	·
CC(Sc1nnc(Nc2ccccc2)s1)C(=O)Nc1nc(-c2ccccc2)cs1 (stereo unspecified)	2	0	2	65*	-2	72*	101*
COc1ccccc1NC(=O)c1cc2c(CO)cnc(C)c2oc1=Nc1ccc(OC)c(OC)c1	9	5	17	65*	7	35	·
COc1cc(/C=C(/C#N)c2ccc(F)cc2)ccc1Oc1ccc([N+](=O)[O-])cn1	1	1	3	25	-21	·	·
Cc1cccn2c(=O)c3cc(C(=O)NC4CCCC4)c(=N)n(C4CCCCC4)c3nc12	15	1	0	27	17	·	·
CCN(CC)S(=O)(=O)c1cc(NC(=O)c2cc(-c3ccccn3)nc3ccccc23)ccc1C	9	-2	1	52*	6	5	·
CC1Cc2ccccc2N1C(=O)COC(=O)c1ccc(Br)o1 (stereo unspecified)	-5	-2	0	8	-6	·	·
O=C(Nc1ccccn1)c1ccc(Cl)s1	10	2	3	-36	1	·	·
CCN1C(=O)[C@H]2[C@@H](c3ccc(-c4ccc(Cl)c(Cl)c4)cc3)N[C@@](CC(C)C)(C(=O)OC)[C@H]2C1=O	21	-2	0	36	0	·	·
Cc1nc(CSc2nc3[nH]ncc3c(=O)n2-c2ccccc2)cs1	0	-2	1	-12	0	·	·
COCCCNc1c2c3c(cccc3[nH]c1=O)C(=O)c1ccccc1-2	16	2	4	57*	-448	58*	86*
